According to ChEMBL document CHEMBL1154561, “Bioactive compounds from Combretum erythrophyllum” (J Nat Prod, 2000):
Values after ≈ are worked out from the molar mass of the structure shown.

Key:
A549 = test: Cytotoxicity against human A549 cells by XTT assay; assay type: functional, cell-based
Saccharomyces cerevisiae [1] = test: Inhibition of pRAD52 recombination repair gene/topoisomerase 1 deficient Saccharomyces cerevisiae RS321N carrying pRAD52 in galactose medium by microtiter plate assay; assay type: functional, organism-based
How it was run: (§1)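 Yeast in minimal medium with galactose or glucose at 2% final. Samples are dissolved in 10% DMSO at 10× final concentration and added 1:10 to the cell suspension in triplicate, with 10% DMSO wells as controls. Plates are incubated at 30 °C in high humidity for 48-72 h and read when control growth reaches OD 0.15-0.25. Inhibition = 1 − (ODtest − ODblank)/(ODplate median − ODblank); IC50 in µg/mL.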

HeLa = test: Cytotoxicity against human HeLa cells by XTT assay; assay type: functional, cell-based
Saccharomyces cerevisiae [2] = test: Inhibition of Saccharomyces cerevisiae RS321NYCp50 in galactose medium by microtiter plate assay; assay type: functional, organism-based; how it was run: as §1
Saccharomyces cerevisiae [3] = test: Inhibition of pRAD52 recombination repair gene/topoisomerase 1 deficient Saccharomyces cerevisiae RS321N carrying pRAD52 in glucose medium by microtiter plate assay; assay type: functional, organism-based; how it was run: as §1
Saccharomyces cerevisiae [4] = test: Inhibition of Saccharomyces cerevisiae RS322 expressing Rad52.erg6 by agar diffusion assay; assay type: functional
Saccharomyces cerevisiae [5] = test: Inhibition of Saccharomyces cerevisiae RS188 expressing wild type erg6 by agar diffusion assay; assay type: functional, organism-based
Saccharomyces cerevisiae [6] = test: Inhibition of Saccharomyces cerevisiae RS321 expressing Rad52.erg6.top1 by agar diffusion assay; assay type: functional

| SMILES | IC50 (A549) [µg/mL] | IC50 (Saccharomyces cerevisiae [1]) [µg/mL] | IC50 (HeLa) [µg/mL] | IC50 (Saccharomyces cerevisiae [2]) [µg/mL] | IC50 (Saccharomyces cerevisiae [3]) [µg/mL] | IC12 (Saccharomyces cerevisiae [4]) [µg/mL] | IC12 (Saccharomyces cerevisiae [5]) [µg/mL] | IC12 (Saccharomyces cerevisiae [6]) [µg/mL] |
| --- | --- | --- | --- | --- | --- | --- | --- | --- |
| COc1ccc(/C=C\c2cc(OC)c(OC)c(OC)c2)c(O[C@H]2O[C@@H](CO)[C@H](O)[C@@H](O)[C@@H]2O)c1O | 7 (≈ 14.2 µM) | > 100 | 1.5 (≈ 3.03 µM) | 13 (≈ 26.3 µM) | 3 | – | – | – |
| COc1ccc(/C=C\c2cc(OC)c(OC)c(OC)c2)c(O)c1O [COMBRETASTATIN A-1] | – | 53 | – | 1.8 (≈ 5.42 µM) | 18 | 33.5 | 80.1 | 2.2 |
| COc1ccc(CCc2cc(OC)c(OC)c(OC)c2)c(O[C@H]2O[C@@H](CO)[C@H](O)[C@@H](O)[C@@H]2O)c1O | – | > 100 | – | 25 (≈ 50.4 µM) | > 100 | > 100 | > 100 | > 100 |
